System: MS2 coat protein
Experiment: apparent Kd, MS2 coat protein; higher = weaker binding; RNA-MaP array
How it was run: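 RNA designs were transcribed from sequenced DNA templates on an Illumina sequencing chip and then incubated at room temperature with fluorescently labeled MS2 coat protein at 1.5 nM to 3 μM, with or without input ligand, in Tris-HCl pH 7.5 buffer containing KCl, MgCl2, BSA, DTT, tRNA and Tween20. Incubation lasted 0.8–1.5 h at the lowest protein concentrations and 10–20 min at the highest. Apparent Kd is the median of binding-curve fits made for each cluster. Designs measured on fewer than 10 clusters were excluded.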

[1] = designed as: ON switch for flavin mononucleotide, no ligand
[2] = ligand present: flavin mononucleotide, designed as: ON switch for flavin mononucleotide
[3] = designed as: OFF switch for flavin mononucleotide, no ligand
[4] = ligand present: flavin mononucleotide, designed as: OFF switch for flavin mononucleotide
[5] = designed as: OFF switch for tryptophan, no ligand
[6] = ligand present: tryptophan, designed as: OFF switch for tryptophan
[7] = designed as: OFF switch for theophylline, no ligand
[8] = ligand present: theophylline, designed as: OFF switch for theophylline
[9] = designed as: ON switch for tryptophan, no ligand
[10] = ligand present: tryptophan, designed as: ON switch for tryptophan

| Sequence | apparent Kd [1] | apparent Kd [2] | apparent Kd [3] | apparent Kd [4] | also measured |
| --- | --- | --- | --- | --- | --- |
| GCUGAUAUCAAGAAGGCGAUCAGGGAAUAAGAGACAUGAGGAUCACCCAUGUACGCCAUUUGUAUCGAGGAUAUUGAAAAUAGG | 24.4 nM | 7.42 nM |  |  |  |
| GCUGCCUGGACAUGAGGAUCACCCAUGUGGACAAUACUGGCUUAGGAUAUUUGAUUGAAGUUUGGAAAGAAGGAAGCAUACAGC |  |  | 9.17 nM | 8.14 nM |  |
| GCUUUAUUAGGAUAUGUAACCGUUAACAUGAGGAUCACCCAUGUUGAUUCUCAAGAGACCACAGAAGGAAUAAAAG |  |  | 289 nM | 240 nM |  |
| GGAAAACACAAGAAGGCGUCGGACUGGGCGAGACGAGGAUAUUGUAGCUCUAAUCGUGGACAGACAUGAGGAUCACCCAUGUCG | 7.93 nM | 6.18 nM |  |  |  |
| GGAAUGUGAGGAUAUGUUAAGAAGGCGCGACGUUGGGAGACACAGAAGGCACAUGAGGAUCACCCAUGUUAUGA |  |  | 23.2 nM | 31.1 nM |  |
| GGACAAGAAGAGAAGGGCUUACCAAACCUCAACAUGAGGAUCACCCAUGUCAAAGUGGAAGCAUAGCAGGAUAUCUAACAGCGC |  |  | 8.09 nM | 7.72 nM |  |
| GGACGCCAUAUAGAGGAUAUUAAUGUCGACACAUGAGGAUCACCCAUGUCCCACUCGGGCGAACAUAAGAAGGCUAAUCAGACGUA | 14.5 nM | 10.5 nM |  |  |  |
| GGAGUUCUAGGAUAUAAUUCGUGGUACAUGAGGAUCACCCAUGUCGCUGAUGCAUCGCCUUUAGAAGGAGAGAUCU |  |  | 9.03 nM | 9.49 nM |  |
| GGAUCGCUCUACAUGAGGAUCACCCAUGUGACUGAGCUAGAUAGAAGGAGAUGGCGAAAUACUUUCUAGGAUAUAUUGUAGCUA |  |  | 8.05 nM | 8.08 nM |  |
| GGGACACAUGAGGAUCACCCAUGUUGAUGACUUUGAGGAUAUUAGCAAAUUCUGGUCCGCUAAGAAGGCAAGGAAG | 18.8 nM | 9.82 nM |  |  |  |
| GGGUUACACACAUGAGGAUCACCCAUGUUUGCGUGGGCGGGCAGAAGGAGAACCGGAUUACACUUCUAGGAUAUGCAGAUGAUC | 23.6 nM | 28.2 nM |  |  |  |
| GGUGAUUUCCGACGUUUACAUGAGGAUCACCCAUGUAGGUAGAAGGAUAUGUGUAAAAUUGAUAAACAGAAGGUCUUCCGAAUA |  |  | 12.2 nM | 49.3 nM |  |
| GGUGUUACGUCGGCCGCCACUAUACUACAUGAGGAUCACCCAUGUCAUCCCUUCAAUUGGUAGCCUAGGACCGGGACAGAAUUCG |  |  |  |  | apparent Kd [5]: 43.4 nM; apparent Kd [6]: 47.2 nM |
| GGUUCCUCAACGGCCGCCACUUACUGGAUUAGUGGACCUACUUGCAACAUGAGGAUCACCCAUGUAAGGACCGGGUUGCUCCCAA |  |  |  |  | apparent Kd [5]: 68.2 nM; apparent Kd [6]: 79.2 nM |
| GGUUUUUCUGUUAGGAUAUUUCAUGACAGGCGAUGAAAGAAGGAACAUGAGGAUCACCCAUGUGUUUGAGAUAA |  |  | 9.57 nM | 10.6 nM |  |
| GUAACGGAAGGAUAUACGCUUUAAUGGACAGGUUCGAUGGCACAUGAGGAUCACCCAUGUAGAAGGUCCCUAAA |  |  | 10.8 nM | 13.4 nM |  |
| GUAGAGUCAGGAUAUGUCAACUGCUCUGUAAAGCUUGGUCGACAGAAGGGACAUGAGGAUCACCCAUGUGAAGG |  |  | 34.1 nM | 56.5 nM |  |
| GUCAACACAGUAGGAUAUCCAAUGCGUAAGCUCGGAGAAGGACUUAACUAGCAGUUUGAUCGACAUGAGGAUCACCCAUGUAAU |  |  | 11.3 nM | 9.96 nM |  |
| GUCUGGAUGUAGGAUAUGUGUCCGUGCUAGGGUACAGAAGGACAGACAUGAGGAUCACCCAUGUGGAUCAACCG |  |  | 22.6 nM | 38.2 nM |  |
| GUCUGGUCAGGAUAUUCGAGGUGUAACAUGAGGAUCACCCAUGUUUCUUAGCUAGAGGCCGAAGAAGGGACGGGUA |  |  | 11.4 nM | 10.1 nM |  |
| GUGAACGUCAAAGGAUAUGUCGGAACUGCUAGAACAGAAGGUUGGGAAUCGGAUUGGUUGCACAUGAGGAUCACCCAUGUUGAG | 443 nM | 264 nM |  |  |  |
| GUGAUGCAGCAGAAGGGAUCGCUAAGGUUGUAAUCAGGAUAUGCAGUCGCUAGGGCGCCUCGACAUGAGGAUCACCCAUGUUUG |  |  | 52.7 nM | 61.7 nM |  |
| GUGCACAUGAGGAUCACCCAUGUCUGUGUAUUCCUGCUACCAGAGGAUAUGGCGUGCGUAGCUUACCAGAAGGCUGGUUGUAUC |  |  | 30 nM | 13.4 nM |  |
| GUGGGCUAGGAGAAGGACGAUCGAAGCCAUAUCGUAGGAUAUCCAUUAAGAUCCCGGACAUGAGGAUCACCCAUGUGGUGAUAG |  |  | 676 nM | 414 nM |  |
| GUGUGGCGCUCAGGAUAUAGAAGGUCGCUAGUUCUAGAAGGGAGCAACGAGGUACCACAUGAGGAUCACCCAUGUUUGGUUGAC |  |  | 15.4 nM | 13.3 nM |  |
| GUUCCCUCACAGAAGGAGUGUGUUAGUUGCACAUGAGGAUCACCCAUGUAAUAAACACGUGGCCACUAGGAUAUGUUAAACUGC | 12.9 nM | 10.8 nM |  |  |  |
| GUUUUGCGAAUAGGAUAUAGUAAUGAUUCAGGAAGCCUGAACAUGAGGAUCACCCAUGUGCCAUCCUAGAAGGAUUCGCACGUG | 359 nM | 186 nM |  |  |  |

| Sequence | apparent Kd [1] | apparent Kd [2] | apparent Kd [3] | apparent Kd [4] | also measured |
| --- | --- | --- | --- | --- | --- |
| UAACAUUGCUAGAAGGGCGGUCAUCAGAUGGCCGCAGGAUAUAGACAUGAGGAUCACCCAUGUGAAGGGCAGGUUGUUCUAGUU | 18.1 nM | 22.5 nM |  |  |  |
| UAAUCCAACUCGUAAUGACAUGAGGAUCACCCAUGUGAGCGUGAGGAUAUUGUAAGCUAGGAGGUCAAGAAGGCACGCCAGGAG |  |  | 9.1 nM | 10 nM |  |
| UAGCAGUUCACAGGAUAUAGUUUGCGAUAAGUUUAUUUAUGAGAGACAUGAGGAUCACCCAUGUACUAGAAGGGUGAGAAAUAA | 461 nM | 130 nM |  |  |  |
| UAGCGAUCUCGUUAAAGGAUCCCAUUUGAUACCAGAGAACUUUGCCUCCCUUGGCAGCAAGUGACAUGAGGAUCACCCAUGUUGA |  |  |  |  | apparent Kd [7]: 16.2 nM; apparent Kd [8]: 23.9 nM |
| UAGUAGUAAGGAUAUGCGGCACCGACGCCUCCGAACCGCGGGCAGAAGGUACAUGAGGAUCACCCAUGUGGGUA |  |  | 169 nM | 116 nM |  |
| UAGUAUGGCACAGGAUAUACAAUUAAUAUGCGGGUAGAAGGGUGGUAUCGACAUGAGGAUCACCCAUGUUAGGAAGAAACACAC | 134 nM | 78.2 nM |  |  |  |
| UAUAAGGGUCAGAAGGCAGUGGCGCAGAAUGACUGAGGAUAUGAUAACCGGUAAUUUAACAUGAGGAUCACCCAUGUCUACAAC | 11.7 nM | 10.2 nM |  |  |  |
| UAUACUACUGAGGAUAUCCAAUCCCAGAAACAAGGAGAAGGCAGUACAUGAGGAUCACCCAUGUUCCUCGACAU |  |  | 43.1 nM | 127 nM |  |
| UAUUAGUUAGAGAAGGUCCUUAGGCCGCGUAAGGAAGGAUAUCUGCAUCACGGGCCUCUGGCAACAUGAGGAUCACCCAUGUGG |  |  | 96.8 nM | 156 nM |  |
| UCACUGUUAGGAUAUCUCAUAGCAGUAGGUCAGCUAUUUUGAGAGAAGGAACAUGAGGAUCACCCAUGUAAAUA |  |  | 19.6 nM | 84.7 nM |  |
| UCAUAGUCAGGAUAUUUAUUUGGCGGAGACUGCGGCCACCGAAAGAAGGGACAUGAGGAUCACCCAUGUAUCGG |  |  | 16.3 nM | 26.9 nM |  |
| UCAUUGAGAGUCAUCCAGCGUUAAUGGGAUACCAGAGUUCUUUUACUCCCUUGGCAGCCCGGAACAUGAGGAUCACCCAUGUCUG |  |  |  |  | apparent Kd [7]: 34.9 nM; apparent Kd [8]: 80.8 nM |
| UCCAUACGGUAGGAUAUAUGUACCCAGAAGGGCAUAGAAGGACCCACAUGAGGAUCACCCAUGUUCCUUUGGUG |  |  | 24.4 nM | 30.5 nM |  |
| UCCGCGGAGACGGCCGCCACUGAGUGAGAAGUCGUGCUCUAACUACAUGAGGAUCACCCAUGUCCCAGGACCGGGUCGAAGUGUU |  |  |  |  | apparent Kd [9]: 214 nM; apparent Kd [10]: 103 nM |
| UCCGGCGUUGACUAGGAUAUACGGAGGGUAACAUGAGGAUCACCCAUGUAAAGAACUAAAACAGCGUAGAAGGAGUCCAAAGCGAC | 28 nM | 19.1 nM |  |  |  |
| UCGCGUCUAGCUCAGGAUAUUGUGCCUGAUACAUGAGGAUCACCCAUGUCCUAAGUGCAAACCAACAAGAAGGGAGCUAAGCAUGU | 13.9 nM | 13.2 nM |  |  |  |
| UCGGUGUAAGAGAAGGAAGUGUUCGCAGGCCAAGGCUCAUUGGCUACAUGAGGAUCACCCAUGUCUUAGGAUAUCUGCGCUCCG | 45.6 nM | 16.7 nM |  |  |  |
| UCGGUUUGUGCAGGAUAUGCUUACACCCUAGAGGCAGAAGGGCAUAUCACAUGAGGAUCACCCAUGUACAAUCGUCCAAGGGCA | 29.8 nM | 23.4 nM |  |  |  |
| UCUAACAUGAGGAUCACCCAUGUACCGUCCCGAGGACCGGUACGGCCGCCACUCGUCUUGCUAAAACUGAAGUGAUCACAAGCCU |  |  |  |  | apparent Kd [9]: 20.2 nM; apparent Kd [10]: 30.8 nM |
| UCUCAUAUGGAAGGAUAUCAUACCUUGUCGAGAUGAGAAGGUCCGUAUGGACAUAACAUGAGGAUCACCCAUGUUUCUUGUGUU | 188 nM | 128 nM |  |  |  |
| UCUCUUAAAGCAGGAUAUGAAAUCCACCAGGAAUCAGAAGGGCUCAACGUUACAUGAGGAUCACCCAUGUCCCUUAUGACAAUA |  |  | 7.83 nM | 9.35 nM |  |
| UGAAAUUUGGAGAAGGGACGCACGUGGUAGUGGCUACAUGAGGAUCACCCAUGUUAAUUGAUCAGUCAGGAUAUCCGGUUGUUC |  |  | 18.1 nM | 22.1 nM |  |
| UGAAUACAUGAGGAUCACCCAUGUUACGACCUCACAGGAUAUCAGAUAAAGGCUCUCAUCUGAGAAGGGUGGCUCC | 63.3 nM | 38.8 nM |  |  |  |
| UGACACAUGAGGAUCACCCAUGUCGCGAAACGAGGACCGGUACGGCCGCCACUCGCACAAACUCCUCUCCAGCACCAGCUUUUAG |  |  |  |  | apparent Kd [9]: 19.4 nM; apparent Kd [10]: 15.5 nM |
| UGAUCUGGCGGAGGAUAUAUGCCAGUAAAACUGAUAGAAGGCCGUGAUAUAACAUGAGGAUCACCCAUGUGAGCUCCUUAGCGA |  |  | 20.5 nM | 18.1 nM |  |
| UGCCAGGCACAGAAGGUAGCGUGUCCUCAAGACAUGAGGAUCACCCAUGUGGAAAGAUUAAGACCUAAGGAUAUGUGUAUCACC |  |  | 143 nM | 93.9 nM |  |
| UGCGACAAGUGAAUACUUUGUUCUAGAGAUACCAGUUCCCGAGUGAACCCUUGGCAGCUCCCAACAUGAGGAUCACCCAUGUAUU |  |  |  |  | apparent Kd [7]: 14.5 nM; apparent Kd [8]: 28.5 nM |
